Consider seven molecules from paper PMC11310375 (EJNMMI Radiopharmacy and Chemistry, 2024).

Square brackets hold non-standard residues; d marks the D form. Peptide text beside a SMILES is read from it. * marks the point of attachment. AspCH2OCO(5-Me-thien-2-yl) = Cc1ccc(C(=O)OCC(=O)[C@H](CC(=O)O)N*)s1; Phe(F5) = N[C@@H](Cc1c(F)c(F)c(F)c(F)c1F)C(=O)O; X5 = Cc1cccc(C)c1C(=O)OCC(=O)[C@@H](CC(=O)O)N*; X4 = Cc1ccc(C(=O)OCC(=O)[C@@H](CC(=O)O)N*)s1; X2 = O=C(CCOCCOCCOCCOCCn1cc(CCCF)nn1)*; d(β3hL) = CC(C)C[C@@H](N)CC(=O)O; 3Pal = N[C@@H](Cc1cccnc1)C(=O)O; d3Pal = N[C@H](Cc1cccnc1)C(=O)O; X3 = O=C(CCCc1cn(CCF)nn1)*; X1 = O=C(Cn1cc(CCCF)nn1)*; Ahx = NCCCCCC(=O)O

Holding throughout (experiment): Biochemical inhibition assay, kinact/Ki with AMAC substrate
Assay [1] addresses T1, caspase-6 (Homo sapiens, UniProt P55212).
T1 sequence (P55212 24-179 limits assumed): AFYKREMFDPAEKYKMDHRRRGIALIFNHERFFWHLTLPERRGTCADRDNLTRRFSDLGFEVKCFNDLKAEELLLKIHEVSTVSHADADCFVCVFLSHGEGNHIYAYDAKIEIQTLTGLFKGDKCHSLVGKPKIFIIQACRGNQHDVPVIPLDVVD
T1 sequence (P55212 194-293 limits assumed): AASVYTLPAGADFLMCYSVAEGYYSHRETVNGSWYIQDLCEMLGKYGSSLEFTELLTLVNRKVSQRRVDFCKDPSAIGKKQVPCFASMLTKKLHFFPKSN
As to conditions: read-out: kinact/Ki C6. The method, boiled down:
(§1)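 Caspase-8 (25 nM), caspase-9 (100 nM) and caspase-10 (20 nM) used Ac-IETD-AMAC; caspase-9 and caspase-10 buffers also had 0.7 M sodium citrate. Caspase-6 (25 nM) used Ac-VEID-AMAC. Fluorescence (ex 320/em 460) was read immediately, and progress curves were fit for kinact and Ki.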

Assay [2] concerns the target T2, caspase-3 (Homo sapiens, UniProt P42574).
T2 sequence (P42574 29-175 limits assumed): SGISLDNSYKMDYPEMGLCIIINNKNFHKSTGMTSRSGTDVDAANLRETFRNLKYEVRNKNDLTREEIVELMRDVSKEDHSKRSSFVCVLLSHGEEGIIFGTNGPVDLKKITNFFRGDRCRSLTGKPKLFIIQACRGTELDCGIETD
T2 sequence (P42574 176-277 limits assumed): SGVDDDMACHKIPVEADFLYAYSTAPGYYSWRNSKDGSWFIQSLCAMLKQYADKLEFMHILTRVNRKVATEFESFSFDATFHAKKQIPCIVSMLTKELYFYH
Conditions: for kinact/KI: read-out: kinact/Ki C3. A digest of the protocol:
(§2)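 Continuous fluorogenic inactivation assay with Ac-DEVD-AMAC at 100 μM final. Final enzyme concentrations were 1 nM caspase-3 and 5 nM caspase-7. Enzyme was added to substrate plus inhibitor, and fluorescence (ex 320/em 460) was read immediately. Progress curves were fit to F = -[v₀(1-exp(-kobst))/kobs-Fmax] to give kinact and Ki.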

The target of assay [3] is T3, caspase-7 (Homo sapiens, UniProt P55210).
T3 sequence (P55210 24-198 limits assumed): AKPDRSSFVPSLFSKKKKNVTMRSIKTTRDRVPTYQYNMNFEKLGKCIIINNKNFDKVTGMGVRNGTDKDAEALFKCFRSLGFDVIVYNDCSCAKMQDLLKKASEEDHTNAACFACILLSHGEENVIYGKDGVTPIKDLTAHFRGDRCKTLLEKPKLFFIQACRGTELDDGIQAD
T3 sequence (P55210 207-303 limits assumed): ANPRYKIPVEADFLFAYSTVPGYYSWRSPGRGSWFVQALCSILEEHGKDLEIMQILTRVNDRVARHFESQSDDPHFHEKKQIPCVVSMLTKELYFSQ
Conditions: read-out: kinact/Ki C7. A digest of the protocol: as §2

Assay [4] concerns the target T4, caspase-10 (Homo sapiens, UniProt Q92851).
T4 sequence (Q92851 220-415 limits assumed): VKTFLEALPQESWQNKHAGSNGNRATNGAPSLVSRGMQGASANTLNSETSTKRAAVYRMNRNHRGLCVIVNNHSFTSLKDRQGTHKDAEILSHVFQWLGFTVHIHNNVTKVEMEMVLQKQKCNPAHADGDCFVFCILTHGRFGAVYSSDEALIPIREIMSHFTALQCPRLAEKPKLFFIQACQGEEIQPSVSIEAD
T4 sequence (Q92851 416-521 limits assumed): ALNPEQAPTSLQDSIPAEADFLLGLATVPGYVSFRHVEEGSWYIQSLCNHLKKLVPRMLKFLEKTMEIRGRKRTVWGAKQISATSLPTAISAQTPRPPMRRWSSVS
As to conditions: read-out: kinact/Ki C10. A digest of the protocol: as §1

The target in assay [5] is caspase-8 (Homo sapiens, UniProt Q14790). Conditions: read-out: kinact/Ki C8. A digest of the protocol: as §1
caspase-8, sequence (Q14790 217-374 limits assumed): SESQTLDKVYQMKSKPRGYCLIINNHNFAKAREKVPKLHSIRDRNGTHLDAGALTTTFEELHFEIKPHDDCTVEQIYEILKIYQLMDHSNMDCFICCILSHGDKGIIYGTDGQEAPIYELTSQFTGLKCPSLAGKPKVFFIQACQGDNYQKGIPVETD
caspase-8, sequence (Q14790 385-479 limits assumed): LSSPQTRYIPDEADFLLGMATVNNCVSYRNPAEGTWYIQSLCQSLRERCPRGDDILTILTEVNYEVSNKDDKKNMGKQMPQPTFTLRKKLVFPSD
In assay [6] the target is T5, caspase-9 (Homo sapiens, UniProt P55211).
T5 sequence (P55211 1-315 limits assumed): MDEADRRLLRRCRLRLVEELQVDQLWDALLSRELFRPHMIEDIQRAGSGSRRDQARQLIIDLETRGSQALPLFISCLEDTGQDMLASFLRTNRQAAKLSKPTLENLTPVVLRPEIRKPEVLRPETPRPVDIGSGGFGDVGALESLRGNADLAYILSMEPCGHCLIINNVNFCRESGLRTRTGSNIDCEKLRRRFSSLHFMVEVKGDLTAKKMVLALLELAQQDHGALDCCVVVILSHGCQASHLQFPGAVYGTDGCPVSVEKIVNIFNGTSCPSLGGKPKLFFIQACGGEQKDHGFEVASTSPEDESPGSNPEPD
T5 sequence (P55211 331-416 limits assumed): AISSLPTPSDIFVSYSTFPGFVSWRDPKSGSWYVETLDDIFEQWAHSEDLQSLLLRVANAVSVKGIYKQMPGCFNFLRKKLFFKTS
As to conditions: read-out: kinact/Ki C9. A digest of the protocol:
as §1

Consider `Cc1ccc(C(=O)OCC(=O)[C@@H](CC(=O)O)NC(=O)[C@@H](Cc2ccccc2)NC(=O)C[C@@H](CC(C)C)NC(=O)[C@@H](CC(=O)O)NC(=O)[C@@H](Cc2cccnc2)NC(=O)CCCCCNC(=O)CCCCCNC(=O)CCCc2cn(CCF)nn2)s1` [Inhibitor 1, (3R,6R,10R,13R,16R)-6-benzyl-13-(carboxymethyl)-35-(1-(2-fluoroethyl)-1H-1,2,3-triazol-4-yl)-10-isobutyl-3-(2-((5-methylthiophene-2-carbonyl)oxy)acetyl)-5,8,12,15,18,25,32-heptaoxo-16-(pyridin-3-ylmethyl)-4,7,11,14,17,24,31-heptaazapentatriacontanoic acid] ({X3-Ahx-Ahx}-[d3Pal][dD][d(β3hL)][dF]-X4), for which the results for the kinact/KI in assay [1], in assay [2] and in assay [3] were 200 M⁻¹ s⁻¹, 73500 M⁻¹ s⁻¹ and 200 M⁻¹ s⁻¹, respectively.
Take `Cc1cccc(C)c1C(=O)OCC(=O)[C@@H](CC(=O)O)NC(=O)[C@@H](Cc1ccccc1)NC(=O)C[C@@H](CC(C)C)NC(=O)[C@@H](CC(=O)O)NC(=O)[C@@H](Cc1cccnc1)NC(=O)CCCCCNC(=O)CCCCCNC(=O)CCCc1cn(CCF)nn1` [Inhibitor 3, (3R,6R,10R,13R,16R)-6-benzyl-13-(carboxymethyl)-3-(2-((2,6-dimethylbenzoyl)oxy)acetyl)-35-(1-(2-fluoroethyl)-1H-1,2,3-triazol-4-yl)-10-isobutyl-5,8,12,15,18,25,32-heptaoxo-16-(pyridin-3-ylmethyl)-4,7,11,14,17,24,31-heptaazapentatriacontanoic acid] ({X3-Ahx-Ahx}-[d3Pal][dD][d(β3hL)][dF]-X5): the kinact/KI in assay [1] came to 5400 M⁻¹ s⁻¹; in assay [2] it was 206000 M⁻¹ s⁻¹; in assay [3], 1000 M⁻¹ s⁻¹.
Turning to `Cc1ccc(C(=O)OCC(=O)[C@H](CC(=O)O)NC(=O)[C@H](Cc2ccccc2)NC(=O)[C@H](Cc2c(F)c(F)c(F)c(F)c2F)NC(=O)[C@H](CC(=O)O)NC(=O)[C@H](Cc2cccnc2)NC(=O)CNC(=O)[C@H](CCC(=O)O)NC(=O)CNC(=O)Cn2cc(CCCF)nn2)s1` [Inhibitor 4, (3S,6S,9S,12S,15S,21S)-6-benzyl-12-(carboxymethyl)-21-(2-(2-(4-(3-fluoropropyl)-1H-1,2,3-triazol-1-yl)acetamido)acetamido)-3-(2-((5-methylthiophene-2-carbonyl)oxy)acetyl)-5,8,11,14,17,20-hexaoxo-9-((perfluorophenyl)methyl)-15-(pyridin-3-ylmethyl)-4,7,10,13,16,19-hexaazatetracosanedioic acid] (X1-GEG[3Pal]D[Phe(F5)]F-{AspCH2OCO(5-Me-thien-2-yl)}), the kinact/KI in assay [1] worked out at 200 M⁻¹ s⁻¹; in assay [4] it was 700 M⁻¹ s⁻¹; in assay [5], 7200 M⁻¹ s⁻¹; in assay [2] it was 863000 M⁻¹ s⁻¹; in assay [6], 800 M⁻¹ s⁻¹; in assay [3], 71400 M⁻¹ s⁻¹.
In the case of `Cc1ccc(C(=O)OCC(=O)[C@H](CC(=O)O)NC(=O)[C@H](Cc2ccccc2)NC(=O)[C@H](Cc2c(F)c(F)c(F)c(F)c2F)NC(=O)[C@H](CC(=O)O)NC(=O)[C@H](Cc2cccnc2)NC(=O)CCOCCOCCOCCOCCn2cc(CCCF)nn2)s1` [Inhibitor 5, (17S,20S,23S,26S,29S)-26-benzyl-20-(carboxymethyl)-1-(4-(3-fluoropropyl)-1H-1,2,3-triazol-1-yl)-29-(2-((5-methylthiophene-2-carbonyl)oxy)acetyl)-15,18,21,24,27-pentaoxo-23-((perfluorophenyl)methyl)-17-(pyridin-3-ylmethyl)-3,6,9,12-tetraoxa-16,19,22,25,28-pentaazahentriacontan-31-oic acid] (X2-[3Pal]D[Phe(F5)]F-{AspCH2OCO(5-Me-thien-2-yl)}), the kinact/KI in assay [1] worked out at 300 M⁻¹ s⁻¹; in assay [4] it was 600 M⁻¹ s⁻¹; in assay [5], 13500 M⁻¹ s⁻¹; in assay [2], 1.25e+06 M⁻¹ s⁻¹; in assay [6] it was 1000 M⁻¹ s⁻¹; in assay [3], 106000 M⁻¹ s⁻¹.
In the case of `Cc1ccc(C(=O)OCC(=O)[C@H](CC(=O)O)NC(=O)[C@H](Cc2ccccc2)NC(=O)[C@H](Cc2c(F)c(F)c(F)c(F)c2F)NC(=O)[C@H](CC(=O)O)NC(=O)[C@H](Cc2cccnc2)NC(=O)CCCCCNC(=O)Cn2cc(CCCF)nn2)s1` [Inhibitor 6, (11S,14S,17S,20S,23S)-20-benzyl-14-(carboxymethyl)-1-(4-(3-fluoropropyl)-1H-1,2,3-triazol-1-yl)-23-(2-((5-methylthiophene-2-carbonyl)oxy)acetyl)-2,9,12,15,18,21-hexaoxo-17-((perfluorophenyl)methyl)-11-(pyridin-3-ylmethyl)-3,10,13,16,19,22-hexaazapentacosan-25-oic acid] ({X1-Ahx}-[3Pal]D[Phe(F5)]F-{AspCH2OCO(5-Me-thien-2-yl)}), the kinact/KI is 200 M⁻¹ s⁻¹ in assay [1]; 900 M⁻¹ s⁻¹ in assay [4]; 7700 M⁻¹ s⁻¹ in assay [5]; 851000 M⁻¹ s⁻¹ in assay [2]; 900 M⁻¹ s⁻¹ in assay [6]; 108000 M⁻¹ s⁻¹ in assay [3].
Regarding `Cc1ccc(C(=O)OCC(=O)[C@H](CC(=O)O)NC(=O)[C@H](Cc2ccccc2)NC(=O)[C@H](Cc2c(F)c(F)c(F)c(F)c2F)NC(=O)[C@H](CC(=O)O)NC(=O)[C@H](Cc2cccnc2)NC(=O)CNC(=O)CNC(=O)CNC(=O)Cn2cc(CCCF)nn2)s1` [Inhibitor 7, (13S,16S,19S,22S,25S)-22-benzyl-16-(carboxymethyl)-1-(4-(3-fluoropropyl)-1H-1,2,3-triazol-1-yl)-25-(2-((5-methylthiophene-2-carbonyl)oxy)acetyl)-2,5,8,11,14,17,20,23-octaoxo-19-((perfluorophenyl)methyl)-13-(pyridin-3-ylmethyl)-3,6,9,12,15,18,21,24-octaazaheptacosan-27-oic acid] (X1-GGG[3Pal]D[Phe(F5)]F-{AspCH2OCO(5-Me-thien-2-yl)}), the kinact/KI came to 300 M⁻¹ s⁻¹ in assay [1]; 1000 M⁻¹ s⁻¹ in assay [4]; 15200 M⁻¹ s⁻¹ in assay [5]; 1.62e+06 M⁻¹ s⁻¹ in assay [2]; 700 M⁻¹ s⁻¹ in assay [6]; 117000 M⁻¹ s⁻¹ in assay [3]. Further, in assay [2] (ratio of kinact/Ki), the “inactivation rate on caspase-3 as compared to caspase-7” value amounted to 14 times.
`Cc1ccc(C(=O)OCC(=O)[C@H](CC(=O)O)NC(=O)[C@H](Cc2ccccc2)NC(=O)[C@H](Cc2c(F)c(F)c(F)c(F)c2F)NC(=O)[C@H](CC(=O)O)NC(=O)[C@H](Cc2cccnc2)NC(=O)Cn2cc(CCCF)nn2)s1` [Inhibitor 8, (4S,7S,10S,13S,16S)-13-benzyl-7-(carboxymethyl)-1-(4-(3-fluoropropyl)-1H-1,2,3-triazol-1-yl)-16-(2-((5-methylthiophene-2-carbonyl)oxy)acetyl)-2,5,8,11,14-pentaoxo-10-((perfluorophenyl)methyl)-4-(pyridin-3-ylmethyl)-3,6,9,12,15-pentaazaoctadecan-18-oic acid] (X1-[3Pal]D[Phe(F5)]F-{AspCH2OCO(5-Me-thien-2-yl)}): the kinact/KI in assay [4] turned out to be 700 M⁻¹ s⁻¹; in assay [5], 5600 M⁻¹ s⁻¹; in assay [2], 549000 M⁻¹ s⁻¹; in assay [6], 400 M⁻¹ s⁻¹; in assay [3], 61000 M⁻¹ s⁻¹.
